From ChEMBL document CHEMBL5724801, “EUbOPEN Chemogenomics Library - Multiplex” (2024)
Several values for one entry are separate records, joined by “and”; a condition that tells them apart may be missing. Equal entries are not always repeated.

How the values were obtained:
Fibroblast = experiment: Multiplex assay against human fibroblast; type: toxicity, cell-based
Outline: (§1)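 Values for tubulin, mitochondrial-mass and membrane-permeability phenotypes are per cents of cells with healthy nuclei. These cells were identified by CellPathfinder machine-learning gating of live cells that had been stained at seeding with Hoechst33342, BioTracker Green Microtubule Cytoskeleton Dye, MitoTracker Red and Annexin V Alexa Fluor 680 and imaged on a CQ1 microscope at 37°C and 5% CO2 after compound addition. The gating first set Hoechst high-intensity objects apart from normal cells, then split normal cells into healthy, pyknosed or fragmented nuclei, and pyknosed cells into mitotic or apoptotic.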

HEK-293T = experiment: Multiplex assay against HEK293T; type: toxicity, cell-based; settings: human; outline: as §1
[1] = 12 h, 1 µM, compound concentration 1 uM
[2] = 12 h, 10 µM, compound concentration 10 uM
[3] = 24 h, 1 µM, compound concentration 1 uM
[4] = 24 h, 10 µM, compound concentration 10 uM
[5] = 48 h, 1 µM, compound concentration 1 uM
[6] = 48 h, 10 µM, compound concentration 10 uM

## Cc1sc2c(c1C)C(c1ccc(Cl)cc1)=N[C@H](CC(=O)OC(C)(C)C)c1nnc(C)n1-2
Fibroblast; [1]
  Population Apoptotic (%): 43% and 33%
  Population Fragmented Nuclei (%): 15% and 26%
  Population Healthy Nuclei (%): 62% and 51%
  Population Hoechst High Intensity Objects (%): 2% and 5%
  Population Membrane Permeable-Phenotype (%): 0% and 15%
  Population Mitochondria Different-Phenotype (%): 5% and 10%
  Population Mitotic Cells (%): 56% and 66%
  Population Normal (%): 97% and 94%
  Population Pyknosed Nuclei (%): 22%
  Population Tubulin-Different-Phenotype (%): 30% and 46%
  Total Cell Count: 180 and 159
Fibroblast; [2]
  Population Apoptotic (%): 43% and 51%
  Population Fragmented Nuclei (%): 19% and 30%
  Population Healthy Nuclei (%): 55% and 39%
  Population Hoechst High Intensity Objects (%): 7% and 5%
  Population Membrane Permeable-Phenotype (%): 0% and 4%
  Population Mitochondria Different-Phenotype (%): 15% and 20%
  Population Mitotic Cells (%): 56% and 48%
  Population Normal (%): 92% and 94%
  Population Pyknosed Nuclei (%): 25% and 29%
  Population Tubulin-Different-Phenotype (%): 90% and 95%
  Total Cell Count: 128 and 169
Fibroblast; [3]
  Population Apoptotic (%): 82% and 46%
  Population Fragmented Nuclei (%): 17% and 29%
  Population Healthy Nuclei (%): 60% and 50%
  Population Hoechst High Intensity Objects (%): 2% and 6%
  Population Membrane Permeable-Phenotype (%): 0% and 11%
  Population Mitochondria Different-Phenotype (%): 2% and 5%
  Population Normal (%): 97% and 93%
  Population Pyknosed Nuclei (%): 21% and 20%
  Population Tubulin-Different-Phenotype (%): 29% and 51%
  Total Cell Count: 186 and 149
Fibroblast; [4]
  Population Apoptotic (%): 75% and 51%
  Population Fragmented Nuclei (%): 16% and 26%
  Population Healthy Nuclei (%): 69% and 45%
  Population Hoechst High Intensity Objects (%): 8% and 4%
  Population Membrane Permeable-Phenotype (%): 2% and 4%
  Population Mitochondria Different-Phenotype (%): 19% and 26%
  Population Mitotic Cells (%): 25% and 48%
  Population Normal (%): 91% and 95%
  Population Pyknosed Nuclei (%): 14% and 27%
  Population Tubulin-Different-Phenotype (%): 76% and 87%
  Total Cell Count: 123 and 165
Fibroblast; [5]
  Population Apoptotic (%): 63% and 53%
  Population Fragmented Nuclei (%): 19% and 29%
  Population Healthy Nuclei (%): 66% and 49%
  Population Hoechst High Intensity Objects (%): 5%
  Population Membrane Permeable-Phenotype (%): 0% and 12%
  Population Mitochondria Different-Phenotype (%): 2% and 10%
  Population Mitotic Cells (%): 36% and 46%
  Population Normal (%): 94% and 95%
  Population Pyknosed Nuclei (%): 13% and 21%
  Population Tubulin-Different-Phenotype (%): 28% and 69%
  Total Cell Count: 170 and 140
Fibroblast; [6]
  Population Apoptotic (%): 50% and 63%
  Population Fragmented Nuclei (%): 21% and 35%
  Population Healthy Nuclei (%): 66% and 51%
  Population Hoechst High Intensity Objects (%): 1%
  Population Membrane Permeable-Phenotype (%): 1% and 4%
  Population Mitochondria Different-Phenotype (%): 13% and 9%
  Population Mitotic Cells (%): 50% and 36%
  Population Normal (%): 98%
  Population Pyknosed Nuclei (%): 12% and 13%
  Population Tubulin-Different-Phenotype (%): 70% and 88%
  Total Cell Count: 134 and 170
HEK-293T; [1]
  Population Apoptotic (%): 40% and 44%
  Population Fragmented Nuclei (%): 8% and 6%
  Population Healthy Nuclei (%): 80% and 76%
  Population Hoechst High Intensity Objects (%): 8% and 9%
  Population Membrane Permeable-Phenotype (%): 0%
  Population Mitochondria Different-Phenotype (%): 49% and 65%
  Population Mitotic Cells (%): 60% and 55%
  Population Normal (%): 91% and 90%
  Population Pyknosed Nuclei (%): 10% and 17%
  Population Tubulin-Different-Phenotype (%): 32% and 26%
  Total Cell Count: 478 and 333
HEK-293T; [2]
  Population Apoptotic (%): 41% and 66%
  Population Fragmented Nuclei (%): 7% and 5%
  Population Healthy Nuclei (%): 76% and 72%
  Population Hoechst High Intensity Objects (%): 7% and 10%
  Population Membrane Permeable-Phenotype (%): 0%
  Population Mitochondria Different-Phenotype (%): 74% and 90%
  Population Mitotic Cells (%): 58% and 33%
  Population Normal (%): 92% and 89%
  Population Pyknosed Nuclei (%): 15% and 21%
  Population Tubulin-Different-Phenotype (%): 67% and 70%
  Total Cell Count: 395 and 303
HEK-293T; [3]
  Population Apoptotic (%): 32%
  Population Fragmented Nuclei (%): 10%
  Population Healthy Nuclei (%): 76% and 82%
  Population Hoechst High Intensity Objects (%): 5% and 6%
  Population Membrane Permeable-Phenotype (%): 0%
  Population Mitochondria Different-Phenotype (%): 29% and 43%
  Population Mitotic Cells (%): 68% and 67%
  Population Normal (%): 94% and 93%
  Population Pyknosed Nuclei (%): 13% and 6%
